In ChEMBL document CHEMBL4325922, “Restoring Let-7 microRNA Biogenesis Using a Small-Molecule Inhibitor of the Protein-RNA Interaction” (ACS Med Chem Lett, 2018):
Blank lines part the entries; values can stand above or below the molecule they belong to. Active and inactive are the calls of the source. No cut-off for these calls is given here.

Columns and labels:
[1] = biological target: T1, Protein lin-28 homolog A/B (Homo sapiens) (UniProt Q6ZN17+Q9H9Z2); experiment: Inhibition of Lin28a/Lin28b in human paclitaxel-resistant JAR cells assessed as reduction in IMP1 expression at 40 uM measured after 24 hrs by Western blot analysis
T1 sequence (Q6ZN17 whole entry, looked up, one chain of several): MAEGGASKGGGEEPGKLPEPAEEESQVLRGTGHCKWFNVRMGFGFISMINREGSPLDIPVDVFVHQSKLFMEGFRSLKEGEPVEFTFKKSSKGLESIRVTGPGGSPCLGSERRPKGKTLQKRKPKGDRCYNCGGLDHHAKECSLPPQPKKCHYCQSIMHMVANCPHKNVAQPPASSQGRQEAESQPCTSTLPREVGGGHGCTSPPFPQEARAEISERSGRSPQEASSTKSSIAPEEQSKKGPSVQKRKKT

[2] = biological target: T1, Protein lin-28 homolog A/B (Homo sapiens); experiment: Inhibition of Lin28a/Lin28b in human paclitaxel-resistant JAR cells assessed as reduction in MDR1 expression at 40 uM measured after 30 hrs by Western blot analysis
[3] = biological target: T1, Protein lin-28 homolog A/B (Homo sapiens); experiment: Inhibition of Lin28a/Lin28b in human paclitaxel-resistant JAR cells assessed as potentiation of paclitaxel induced cytotoxicity at 40 uM pretreated for 30 hrs followed by paclitaxel addition and measured after 72 hrs by WTS assay
In short: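 Paclitaxel-resistant JAR persister cells, enriched by cytotoxic paclitaxel exposure and regrowth without drug. Cells pretreated 30 h with compound, then given paclitaxel for 72 h without compound; WST viability used to derive the paclitaxel IC50.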

[4] = biological target: T2, Protein lin-28 homolog A (Homo sapiens) (UniProt Q9H9Z2); experiment: Inhibition of Cy5-preE-let-7g binding to recombinant human N-terminal His6-tagged Lin28a expressed in Escherichia coli Rosetta2 (DE3) pLysS at 15 uM measured after 30 to 60 mins by electrophoretic mobility shift assay relative to control
T2 sequence (whole entry): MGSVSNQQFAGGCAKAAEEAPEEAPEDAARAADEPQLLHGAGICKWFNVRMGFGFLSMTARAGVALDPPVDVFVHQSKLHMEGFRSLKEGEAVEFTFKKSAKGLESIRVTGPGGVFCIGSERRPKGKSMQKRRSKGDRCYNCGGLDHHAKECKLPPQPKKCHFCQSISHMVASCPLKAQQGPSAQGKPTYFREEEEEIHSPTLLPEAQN

[5] = biological target: T1, Protein lin-28 homolog A/B (Homo sapiens); experiment: Inhibition of Lin28a/Lin28b in human JAR cells assessed as increase in mature let-7g level at 5 to 10 uM after 20 hrs by TRIzol dye based qRT-PCR analysis; type: cell-based
In short: (§1)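 JAR cells (express Lin28a and Lin28b) exposed to compound for 20 h; miRNA levels quantified with U6 snRNA as endogenous control; three or more biological replicates, standard deviation, paired two-tailed t test.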

[6] = biological target: T1, Protein lin-28 homolog A/B (Homo sapiens); experiment: Inhibition of Lin28a/Lin28b in human JAR cells assessed as reduction in Ras expression at 5 to 10 uM after 24 hrs by Western blot analysis; type: cell-based
In short: (§2)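 Endogenous let-7 target proteins (HMGA2, IMP1, Ras, Lin28a) detected by Western blot in JAR or PA-1 cells after 24 h compound treatment.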

[7] = biological target: T1, Protein lin-28 homolog A/B (Homo sapiens); experiment: Inhibition of Lin28a/Lin28b in human JAR cells assessed as reduction in IMP1 expression at 5 to 10 uM after 24 hrs by Western blot analysis; type: cell-based; in short: as §2
[8] = biological target: T1, Protein lin-28 homolog A/B (Homo sapiens); experiment: Inhibition of Lin28a/Lin28b in human JAR cells assessed as reduction in Lin28a expression at 5 to 10 uM after 24 hrs by Western blot analysis; type: cell-based; in short: as §2
[9] = biological target: T1, Protein lin-28 homolog A/B (Homo sapiens); experiment: Inhibition of Lin28a/Lin28b in human JAR cells assessed as reduction in HMGA2 expression at 5 to 10 uM after 24 hrs by Western blot analysis; type: cell-based; in short: as §2
[10] = biological target: T1, Protein lin-28 homolog A/B (Homo sapiens); experiment: Inhibition of Lin28a/Lin28b in human JAR cells assessed as increase in mature let-7a level at 5 to 10 uM after 20 hrs by TRIzol dye based qRT-PCR analysis; type: cell-based; in short: as §1
Protein lin-28 homolog A = biological target: T3, Protein lin-28 homolog A (Homo sapiens, UniProt Q9H9Z2); experiment: Inhibition of Cy5-preE-let-7g binding to recombinant human N-terminal His6-tagged Lin28a expressed in Escherichia coli Rosetta2 (DE3) pLysS measured after 30 to 60 mins by electrophoretic mobility shift assay
T3 sequence (Q9H9Z2 whole entry): T2 sequence (whole entry)

- inhibition [1]: Active
- inhibition [2]: Active
Structure (SMILES): CC1(C)Oc2cc(N3CCN(C(=O)OCc4ccccc4)CC3)c([N+](=O)[O-])cc2-c2c1cnn2-c1ccc(C(=O)O)cc1
- inhibition [3]: Active

- inhibition [4]: 40%
Structure (SMILES): NC(=O)c1c(Nc2ccc(F)cc2)[nH]c2c(Cl)ccc(Cl)c2c1=O

- Activity [5]: Active
- inhibition [4]: 14%
- inhibition [6]: inactive
- inhibition [7]: inactive
- inhibition [8]: inactive
- inhibition [9]: inactive
- Activity [10]: Active
Structure (SMILES): COc1cccc(Nc2[nH]c3c(Cl)ccc(Cl)c3c(=O)c2C(N)=O)c1

- IC50 (Protein lin-28 homolog A): 11 µM
Structure (SMILES): NC(=O)c1c(Nc2ccc(Cl)cc2Cl)[nH]c2c(Cl)c(Cl)ccc2c1=O
